Assay outcomes from PubChem.
Dynein transport: blocks dynein driven cargo transport along microtubules. 3617.4 mouse cells, GR-EGFP nuclear translocation imaging; test concentration mostly 20 µM; stimulated with dexamethasone, 1 µM; active compounds read low. 220,000 compounds, 0.47% hits. z-score, hits read low;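 active means plate z-score of nuclear minus cytoplasmic receptor signal below a set negative limit, without overly bright fluorescence or cell loss, cut at about -3.5 in these data, passing the limit was not always enough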;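 further: z-score of nuclear minus cytoplasmic ring GR-EGFP intensity difference per well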
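medium = tetracycline-free induction medium containing charcoal-stripped FBS | also added = 1.0 µM final dexamethasone stimulus | schedule = 48 h induction, 1 h compound, 30 min dex at 37 °C | technique = fixed, Hoechst-stained cells imaged at 10x for EGFP | measure = GR-EGFP nuclear translocation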
S1P4 agonist: activates the human S1P4 receptor; 220,000 compounds, 0.35% hits; O95977; activation, % at 4.98 µM; AID 1509; S1P4-expressing cell line, agonist reporter assay; in the data active means activation above about 11%
Target sequence (O95977 whole entry, looked up): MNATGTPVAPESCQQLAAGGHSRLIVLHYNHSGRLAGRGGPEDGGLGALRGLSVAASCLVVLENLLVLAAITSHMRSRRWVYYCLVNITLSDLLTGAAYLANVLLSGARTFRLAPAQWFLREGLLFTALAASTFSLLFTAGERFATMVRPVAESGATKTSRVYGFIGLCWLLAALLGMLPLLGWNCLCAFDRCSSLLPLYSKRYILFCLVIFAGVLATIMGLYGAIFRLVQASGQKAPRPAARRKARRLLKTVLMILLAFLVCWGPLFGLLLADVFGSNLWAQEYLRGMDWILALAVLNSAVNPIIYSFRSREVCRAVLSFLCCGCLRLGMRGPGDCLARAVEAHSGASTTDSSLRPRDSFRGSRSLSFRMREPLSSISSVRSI
S1P4 antag: blocks the human S1P4 receptor; inhibition, % at 4.98 µM; S1P4-expressing cells, antagonist mode, reporter read-out; O95977; 220,000 compounds, 0.26% hits; in the data active means inhibition above about 29%
zVAD death inh: L929 zVAD cell death inhibition; L929 zVAD necroptosis rescue, ATP luminescence, 24 h; with zVAD 60 µM; viability rescue, % at 10 µM; 220,000 compounds, 0.38% hits; AID 1377;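 active means activation, scaled between plate controls, above about 75%, limit read from the data; inactive means activation under that limit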
TbHK1 inh: T. brucei hexokinase 1 inhibition; 220,000 compounds, 0.11% hits; inhibition, % at 10 µM; recombinant TbHK1, G6PDH-coupled NADH A340;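 active means inhibition of 50% or more in the single-dose primary screen; inactive means inhibition below 50%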
TNF necrop inh: blocks TNF-alpha induced death of Jurkat FADD-/- cells | Jurkat FADD-/- TNF necroptosis rescue, ATP luminescence, 24 h; 0 = TNF only, 100 = no-TNF cells | activation (protection from cell death), % at 10 µM | 220,000 compounds, 0.068% hits | AID 463075;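 active means activation, meaning protection from cell death, of at least 50% relative to plate controls; inactive means activation below 50%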;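 further: necroptosis triggered by 40 ng/mL TNF-alpha added together with compound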
Dynein confirm: dynein cargo transport inhibition, confirmation. shares compounds with Dynein transport. 3617.4 GR-EGFP nuclear translocation imaging, dexamethasone-induced. calls only at 20 µM. 1,000 compounds, 69% hits. AID 463116;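 active means inhibition of receptor movement into the nucleus at or above a set limit in both runs, with normal cell brightness and cell count; inconclusive means limit reached in only one run, brightness and count normal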;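 further: dexamethasone at 1 µM final in well for 30 min; nuclear minus cytoplasmic GR-EGFP mean intensity difference in channel 2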
Each line names hits and unclear results; the compound was inactive in the other large screens (follow-up assays come after a bar, where shown). Sampled rows, rich in hits. Any-hit rate of the full collection: about 1.5%.

CCCCN1C(=O)/C(=C/C=C2\Oc3ccccc3N2CC)SC1=S	none | Dynein confirm active
COc1ccccc1-c1nnc(Sc2nc([N+](=O)[O-])nn2C)o1	Dynein transport -4.1 | Dynein confirm active
CCC(C)/C(C)=N/NC(=O)c1ccc(COc2ccc(Cl)c(C)c2)cc1 (configuration not stated)	none
COCCOC(=O)/C(=C\c1cc(C(C)(C)C)c(O)c(C(C)(C)C)c1)C(C)=O	Dynein transport -5.34 | Dynein confirm active
COC(=O)c1ccc(C(=O)O)nc1	none
C=CCN(CC=C)c1cnn(-c2nc3ccccc3[nH]2)c(=O)c1Cl	none
Cc1nn(CC(=O)NNC(=O)c2ccccc2F)c([N+](=O)[O-])c1Br	none
Clc1ccc(-c2csc3ncnc(Cl)c23)cc1	Dynein transport -3.97 | Dynein confirm active
N#Cc1c(C(F)(F)F)cc(-c2ccccc2)nc1SCc1nc(N)nc(N2CCOCC2)n1	none | Dynein confirm active
Cc1cc2oc(=O)cc(Cn3ncc(Cl)c(Cl)c3=O)c2cc1Cl	Dynein transport -6.11 | Dynein confirm active
COC(=O)C1=C(C)N(Cc2ccco2)C(=O)/C1=C\c1ccc([N+](=O)[O-])cc1	Dynein transport -3.57 | Dynein confirm active
Nc1c(C(=O)N/N=C/c2ccccc2Cl)oc2nc(-c3ccccc3)cc(-c3ccco3)c12	none
O=C(CN1CCCc2ccccc21)NC(=O)NC1CCCCC1	none | Dynein confirm inactive
O=C(/C=C/c1ccncc1)c1ccc2c(c1)OCCO2	Dynein transport -5.4 | Dynein confirm active
COc1cc2c(cc1OC)C(Cc1ccc(O)cc1)NCC2 (configuration not stated)	none
Cc1nn(C)c(C(=O)NCc2ccc(Cl)cc2)c1Cl	none
Nc1nc(Sc2c([N+](=O)[O-])cc(C(F)(F)F)cc2[N+](=O)[O-])n[nH]1	Dynein transport -7.12 | Dynein confirm active
O=[N+]([O-])c1ccc2c(c1)N([O-])C1(CCCCC1)[N+]2=O	Dynein transport -3.65 | Dynein confirm active
O=C(CC1Sc2ncnn2C1=O)Nc1ccc(Cl)cc1 (configuration not stated)	Dynein transport -3.61 | Dynein confirm inactive
COc1ccc2c(c1)CCc1c(C(=O)N(C)c3ccccc3)noc1-2	none
Cc1noc(NC(=O)c2c(-c3c(Cl)cccc3Cl)noc2C)c1[N+](=O)[O-]	none
CCN(CC)C(=O)c1ccc(Oc2ccc([N+](=O)[O-])cc2Cl)cc1	none
Cc1ccc(S(=O)(=O)NCCc2ccccc2)cc1	none
COC(=O)C1=C(C)N(Cc2ccco2)C(=O)/C1=C\c1ccc(N(C)C)cc1	none
CCOC(=O)c1c(C)oc2c1c(C(c1cccnc1)N1CCOCC1)c(O)c1ccccc12 (configuration not stated)	Dynein transport -3.71 | Dynein confirm inconclusive
Nc1c(C(=O)C2CC2)sc2nc(-c3cccs3)cc(C(F)(F)F)c12	none | Dynein confirm inactive
CCOC(=O)c1cnc(-c2ccccc2)nc1C(F)(F)F	none
Cc1ccc(C)c2nc3sc(C(=O)N4CCCc5ccccc54)c(N)c3cc12	none | Dynein confirm inactive
Cc1cc(CN(C)C(=O)c2cc(COc3ccc(F)cc3Cl)on2)n[nH]1	none
CC1CCc2cc(F)ccc2N1C(=O)CCl (configuration not stated)	Dynein transport -5.43 | Dynein confirm active
COC(=O)N/N=C/c1cccs1	none
CC(=O)n1cc(N(C(=O)CCl)c2ccc([N+](=O)[O-])cc2)c2ccccc21	Dynein transport -5.04 | Dynein confirm active
CCN1C(=O)N(C)[C@@H](c2ccccc2)C(C(=O)OC)=C1C	none (no result: S1P4 agonist, S1P4 antag)
CCN(CC)C(=O)c1cc([N+](=O)[O-])cc2c1-c1ccc([N+](=O)[O-])cc1C2=C(C#N)C#N	Dynein transport -4.93 | Dynein confirm inconclusive
O=[N+]([O-])c1cc(C(F)(F)F)ccc1Sc1nccn1Cc1ccccc1	none
Cc1cc(C)c2c(=O)n(CC(=O)NC3CCCC3)sc2n1	Dynein transport -4.21 | Dynein confirm active
C=C(CCC(=O)c1ccccc1)C(=O)c1ccccc1	Dynein transport -3.8 | Dynein confirm active
CC(=O)N1c2ccccc2C(CBr)=CC1(C)C	Dynein transport -5.2 | Dynein confirm inactive
O=C(COc1ccc(/C=C\[N+](=O)[O-])cc1)N1CCOCC1	Dynein transport -5.04 | Dynein confirm active
Cc1ccc(-c2nn(-c3ccccc3)cc2CO)o1	Dynein transport -3.66 | Dynein confirm inactive
O=C1ON=C(c2ccccc2)/C1=C\c1ccco1	Dynein transport -4.4 | Dynein confirm active
C=CCN1C(=O)/C(=C\C=C2\N(C)c3ccccc3C2(C)C)SC1=S	none (no result: zVAD death inh)
Cc1nc2cc(C(=O)N3c4ccccc4CC3C)ccc2s1 (configuration not stated)	none
O=C(NC(Cc1c[nH]c2ccccc12)C(=O)O)c1ccc(Br)cc1 (configuration not stated)	none
COc1ccc2c(c1)c1ccc3c(c1n2C)C(=O)C=CC3=O	Dynein transport -5.77 | Dynein confirm active
CCOC(=O)c1cnc2c(F)ccc(F)c2c1Sc1ccccc1	Dynein transport -4.04 | Dynein confirm active
COc1ccc(-n2c(C)cc(C(=O)CCl)c2C)cc1	Dynein transport -3.84 | Dynein confirm active
COc1ccc(CC(=O)n2[nH]c(=O)ccc2=O)cc1OC	Dynein transport -3.64 | Dynein confirm inactive
O=[N+]([O-])c1ccc(S(=O)(=O)CC(CN2CCCCC2)N2CCCCC2)cc1 (configuration not stated)	none | Dynein confirm active
Cn1c(Cl)cnc1C1CC(=O)c2cc(Cl)ccc2O1 (configuration not stated)	Dynein transport -5.93 | Dynein confirm inconclusive
Fc1ccc(-c2csc3ncnc(Cl)c23)cc1	none
O=C(CCl)N1CCN2C(=O)c3ccccc3C12c1ccc(Cl)cc1 (configuration not stated)	Dynein transport -4.65 | Dynein confirm active
COCCN1C(=O)C(=O)/C(=C(/O)c2ccc(S(=O)(=O)N3CCOCC3)cc2)C1c1cccc(Cl)c1 (configuration not stated)	none
COc1ccc(-c2csc3ncnc(Cl)c23)cc1	Dynein transport -4.09 | Dynein confirm inactive
CC1=Nc2ccccc2/C1=C/c1nc(-c2ccc(C)s2)oc1O	none | Dynein confirm inconclusive
CCCc1cc(-n2ccnc2)n2c(nc3ccccc32)c1C#N	none | Dynein confirm inactive
Clc1cnc2nc(SC/C=C/c3ccccc3)[nH]c2c1	none
O=S1(=O)CCC(NC(=S)SCCOc2ccccc2)C1 (configuration not stated)	Dynein transport -3.9 | Dynein confirm active
